Tests used:
[1] = target: T1, Type-2 angiotensin II receptor (Rattus norvegicus, UniProt P35351); test: In vitro inhibitory activity against angiotensin II rat midbrain AT2 receptor using radioligand [125I]-Sar Ile-AII
T1 sequence (P35351 whole entry): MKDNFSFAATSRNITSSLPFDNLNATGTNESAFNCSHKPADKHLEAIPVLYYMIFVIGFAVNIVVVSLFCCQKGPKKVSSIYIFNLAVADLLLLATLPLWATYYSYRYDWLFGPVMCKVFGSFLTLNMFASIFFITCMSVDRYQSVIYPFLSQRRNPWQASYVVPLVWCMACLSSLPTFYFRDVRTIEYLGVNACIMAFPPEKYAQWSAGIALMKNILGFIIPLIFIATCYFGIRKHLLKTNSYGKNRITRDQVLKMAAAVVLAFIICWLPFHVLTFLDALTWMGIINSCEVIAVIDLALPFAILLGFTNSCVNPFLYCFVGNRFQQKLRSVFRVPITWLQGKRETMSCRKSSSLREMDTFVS
Summary of the method: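 Dithiothreitol ([…]) was added to the assay mixture to abolish residual AT1 binding. Tubes were run in duplicate, and IC50 came from nonlinear regression of displacement curves.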

[2] = target: T2, Type-1 angiotensin II receptor (Oryctolagus cuniculus, UniProt P34976); test: In vitro inhibitory activity against angiotensin II rabbit aorta AT1 receptor using radioligand [125I]-Sar Ile-AII; assay type: tissue-based
T2 sequence (P34976 whole entry): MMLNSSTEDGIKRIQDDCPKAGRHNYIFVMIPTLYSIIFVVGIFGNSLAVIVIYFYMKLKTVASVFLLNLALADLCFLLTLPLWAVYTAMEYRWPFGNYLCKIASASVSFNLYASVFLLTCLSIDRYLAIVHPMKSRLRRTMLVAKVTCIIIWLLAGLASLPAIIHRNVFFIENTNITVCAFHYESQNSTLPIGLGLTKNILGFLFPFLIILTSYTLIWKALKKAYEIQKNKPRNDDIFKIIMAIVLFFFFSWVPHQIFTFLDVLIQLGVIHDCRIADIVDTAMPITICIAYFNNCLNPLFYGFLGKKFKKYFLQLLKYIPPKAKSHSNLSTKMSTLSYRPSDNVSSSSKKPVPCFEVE

Row | Structure (SMILES) | IC50 [1] | IC50 [2]
1 | CCCCc1nn(-c2ccccc2C(F)(F)F)c(=O)n1Cc1ccc(-c2ccccc2S(=O)(=O)NC(=O)c2occ(Cl)c2Cl)cc1 | 25 nM | 0.19 nM
2 | CCCCc1nn(-c2ccccc2C(F)(F)F)c(=O)n1Cc1ccc(-c2ccccc2S(=O)(=O)NC(=O)C2CCC2)cc1 | 100 nM | 0.84 nM
3 | CCCCOC(=O)NS(=O)(=O)c1ccccc1-c1ccc(Cn2c(CCCC)nn(-c3ccccc3C(F)(F)F)c2=O)cc1 | 190 nM | 0.59 nM
4 | CCCCc1nn(-c2ccccc2C(F)(F)F)c(=O)n1Cc1ccc(-c2ccccc2S(=O)(=O)NC(=O)c2ccccc2-c2ccccc2)cc1 | 330 nM | 0.6 nM
5 | CCCCc1nn(-c2ccccc2C(F)(F)F)c(=O)n1Cc1ccc(-c2ccccc2S(=O)(=O)NC(=O)c2ccccc2Cc2ccccc2)cc1 | 190 nM | 0.82 nM
6 | CCCCc1nn(-c2ccccc2C(F)(F)F)c(=O)n1Cc1ccc(-c2ccccc2S(=O)(=O)Nc2nc3ccccc3o2)cc1 | 700 nM | 5.2 nM
7 | CCCCc1nc(Cl)c(C(=O)O)n1Cc1ccc(-c2ccccc2-c2nn[nH]n2)cc1 [CARBOXYLIC ACID METABOLITE] | > 50000 nM | –
8 | CCCCc1nn(-c2ccccc2C(F)(F)F)c(=O)n1Cc1ccc(-c2ccccc2S(=O)(=O)NC#N)cc1 | > 1000 nM | 4.7 nM
9 | CCCCc1nn(-c2ccccc2C(F)(F)F)c(=O)n1Cc1ccc(-c2ccccc2S(=O)(=O)NC(=O)c2cc3ccccc3s2)cc1 | 430 nM | 0.31 nM
10 | CCCCc1nn(-c2ccccc2C(F)(F)F)c(=O)n1Cc1ccc(-c2ccccc2S(=O)(=O)NC(=O)C2CC2C)cc1 (stereo not drawn) | 120 nM | 0.56 nM
11 | CCCCc1nn(-c2ccccc2C(F)(F)F)c(=O)n1Cc1ccc(-c2ccccc2S(=O)(=O)NC(=O)C2CCCO2)cc1 (stereo not drawn) | 180 nM | 4.3 nM
12 | CCCCc1nn(-c2ccccc2C(F)(F)F)c(=O)n1Cc1ccc(-c2ccccc2S(=O)(=O)NC(=O)C2CCCC2)cc1 | 82 nM | 0.32 nM
13 | CC1CC1Cc1nn(-c2ccccc2C(F)(F)F)c(=O)n1Cc1ccc(-c2ccccc2S(=O)(=O)NC(=O)c2ccccc2)cc1 (stereo not drawn) | 500 nM | 5.8 nM
14 | CCCCc1nn(-c2ccccc2C(F)(F)F)c(=O)n1Cc1ccc(-c2ccccc2S(=O)(=O)NC(=O)c2ccccc2OC)cc1 | 72 nM | 0.41 nM
15 | CCCCc1nn(-c2ccccc2C(F)(F)F)c(=O)n1Cc1ccc(-c2ccccc2S(=O)(=O)NC(=O)c2sccc2Br)cc1 | 43 nM | 0.72 nM
16 | CCCCc1nn(-c2ccccc2C(F)(F)F)c(=O)n1Cc1ccc(-c2ccccc2S(=O)(=O)NC(=O)c2ccccc2F)cc1 | 53 nM | 0.13 nM
17 | CCCCc1nn(-c2ccccc2C(F)(F)F)c(=O)n1Cc1ccc(-c2ccccc2S(=O)(=O)NC(=O)C2CCOC2)cc1 (stereo not drawn) | 280 nM | 2.8 nM
18 | O=C(NS(=O)(=O)c1ccccc1-c1ccc(Cn2c(CCCC(F)(F)F)nn(-c3ccccc3C(F)(F)F)c2=O)cc1)c1ccccc1 | > 300 nM | 5.5 nM
19 | CCCCc1nn(-c2ccccc2C(F)(F)F)c(=O)n1Cc1ccc(-c2ccccc2S(=O)(=O)NC(=O)CCC2CCCC2)cc1 | 720 nM | 1.2 nM
20 | CCCCc1nn(-c2ccccc2C(F)(F)F)c(=O)n1Cc1ccc(-c2ccccc2S(=O)(=O)NC(=O)c2cc(C)oc2C(F)(F)F)cc1 | 60 nM | 0.17 nM
21 | CCCCc1nn(-c2ccccc2C(F)(F)F)c(=O)n1Cc1ccc(-c2ccccc2NS(=O)(=O)C(F)(F)F)cc1 | 5500 nM | 1.8 nM
22 | CCCCc1nn(-c2ccccc2C(F)(F)F)c(=O)n1Cc1ccc(-c2ccccc2S(=O)(=O)NC(=O)c2oc3ccccc3c2C)cc1 | 130 nM | 0.43 nM
23 | CCCCc1nn(-c2ccccc2C(F)(F)F)c(=O)n1Cc1ccc(-c2ccccc2S(=O)(=O)NC(=O)CCCC(=O)O)cc1 | 1500 nM | 5.5 nM
24 | CCCCc1nn(-c2ccccc2C(F)(F)F)c(=O)n1Cc1ccc(-c2ccccc2S(=O)(=O)NC(=O)c2ccc(Br)o2)cc1 | 170 nM | 0.4 nM
25 | CCCCc1nn(-c2ccccc2C(F)(F)F)c(=O)n1Cc1ccc(-c2ccccc2S(=O)(=O)NC(=O)c2cc(Cl)sc2Cl)cc1 | 87 nM | 2.6 nM
26 | CCCCc1nn(-c2ccccc2C(F)(F)F)c(=O)n1Cc1ccc(-c2ccccc2S(=O)(=O)NC(=O)c2ccc(C(F)(F)F)cc2)cc1 | 1400 nM | 3.8 nM
27 | CCCCc1nn(-c2ccccc2C(F)(F)F)c(=O)n1Cc1ccc(-c2ccccc2S(=O)(=O)NC(=O)c2ccccc2C(F)(F)F)cc1 | 220 nM | 0.27 nM
28 | CCCCc1nn(-c2ccccc2C(F)(F)F)c(=O)n1Cc1ccc(-c2ccccc2-c2nnn[nH]2)cc1 | 23000 nM | 0.78 nM
29 | CCCCc1nn(-c2ccccc2C(F)(F)F)c(=O)n1Cc1ccc(-c2ccccc2S(=O)(=O)NC(=O)CCCCCN)cc1 | 100 nM | 1.3 nM
30 | CCCCc1nn(-c2ccccc2C(F)(F)F)c(=O)n1Cc1ccc(-c2ccccc2S(=O)(=O)NC(=O)c2cc3ccccc3o2)cc1.CCOCC | – | 0.17 nM

Further lines, results first:

Row | IC50 [1] | IC50 [2] | Structure (SMILES)
31 | 160 nM | 1.3 nM | CCCCc1nn(-c2ccccc2C(F)(F)F)c(=O)n1Cc1ccc(-c2ccccc2S(=O)(=O)NC(=O)C(C)(C)C)cc1
32 | 150 nM | 2.4 nM | CCCCc1nn(-c2ccccc2C(F)(F)F)c(=O)n1Cc1ccc(-c2ccccc2S(=O)(=O)NC(=O)c2cccc(Cl)c2)cc1
33 | 130 nM | 2.6 nM | CCCCc1nn(-c2ccccc2C(F)(F)F)c(=O)n1Cc1ccc(-c2ccccc2S(=O)(=O)NC(=O)NC(C)(C)C)cc1
34 | 35 nM | 1.1 nM | CCCCc1nn(-c2ccccc2C(F)(F)F)c(=O)n1Cc1ccc(-c2ccccc2S(=O)(=O)NC(=O)c2ocnc2C)cc1
35 | 300 nM | 5 nM | CCCCc1nn(-c2ccccc2C(F)(F)F)c(=O)n1Cc1ccc(-c2ccccc2S(=O)(=O)NC(=O)c2ccsc2)cc1
36 | 500 nM | 1.6 nM | CCCCc1nn(-c2ccccc2C(F)(F)F)c(=O)n1Cc1ccc(-c2ccccc2S(=O)(=O)NC(=O)c2cccn2C)cc1
37 | 190 nM | 5.9 nM | CCCCc1nn(-c2ccccc2C(F)(F)F)c(=O)n1Cc1ccc(-c2ccccc2S(=O)(=O)NC(=O)c2c(C)cccc2C)cc1
38 | 3600 nM | 0.16 nM | CCCCc1nn(-c2ccccc2C(F)(F)F)c(=O)n1Cc1ccc(-c2ccccc2S(=O)(=O)NS(=O)(=O)C(C)C)cc1
39 | 700 nM | 3.9 nM | CCCCc1nn(-c2ccccc2C(F)(F)F)c(=O)n1Cc1ccc(-c2ccccc2S(=O)(=O)NC(=O)c2ccoc2)cc1
40 | 75 nM | 2.2 nM | CCCCc1nn(-c2ccccc2C(F)(F)F)c(=O)n1Cc1ccc(-c2ccccc2S(=O)(=O)NC(=O)OCC)cc1
41 | 500 nM | 0.74 nM | CCCCc1nn(-c2ccccc2C(F)(F)F)c(=O)n1Cc1ccc(-c2ccccc2S(=O)(=O)NC(=O)c2ccc(OC)cc2)cc1
42 | 76 nM | 0.8 nM | CCCCc1nn(-c2ccccc2C(F)(F)F)c(=O)n1Cc1ccc(-c2ccccc2S(=O)(=O)NC(=O)C2(C)CC2)cc1
43 | 4600 nM | 7 nM | CCCCc1nn(C(C)C)c(=O)n1Cc1ccc(-c2ccccc2S(=O)(=O)NC(=O)c2ccccc2)cc1
44 | 110 nM | 3 nM | CCCCc1nn(-c2ccccc2C(F)(F)F)c(=O)n1Cc1ccc(-c2ccccc2S(=O)(=O)NC(=O)c2ccoc2C)cc1
45 | 80 nM | 0.81 nM | CCCCc1nn(-c2ccccc2C(F)(F)F)c(=O)n1Cc1ccc(-c2ccccc2S(=O)(=O)NC(=O)c2sccc2C)cc1
46 | > 1000 nM | – | CCCCc1nn(-c2ccccc2Cl)c(=O)n1Cc1ccc(-c2ccccc2S(=O)(=O)NC(C)=O)cc1
47 | 150 nM | 0.4 nM | CCCCc1nn(-c2ccccc2C(F)(F)F)c(=O)n1Cc1ccc(-c2ccccc2S(=O)(=O)NC(=O)c2ccc(C)o2)cc1
48 | 520 nM | 1.2 nM | CCCCc1nn(-c2ccccc2C(F)(F)F)c(=O)n1Cc1ccc(-c2ccccc2S(=O)(=O)NC(=O)c2ccc(Cl)cc2)cc1
49 | 520 nM | 13 nM | CCCc1nn(-c2ccccc2C(F)(F)F)c(=O)n1Cc1ccc(-c2ccccc2S(=O)(=O)NC(=O)c2ccccc2)cc1
50 | 310 nM | 1 nM | CCCCc1nn(-c2ccccc2C(F)(F)F)c(=O)n1Cc1ccc(-c2ccccc2S(=O)(=O)NC(=O)c2cc(C)oc2C)cc1
51 | 55 nM | 0.22 nM | CCCCc1nn(-c2ccccc2C(F)(F)F)c(=O)n1Cc1ccc(-c2ccccc2S(=O)(=O)NC(=O)c2oc(C)cc2C)cc1
52 | 190 nM | 0.64 nM | CCCCc1nn(-c2ccccc2C(F)(F)F)c(=O)n1Cc1ccc(-c2ccccc2S(=O)(=O)NC(=O)c2ccc(C)s2)cc1
53 | 450 nM | – | CCCCc1nn(-c2ccccc2Cl)c(=O)n1Cc1ccc(-c2ccccc2S(=O)(=O)NC(=O)C(F)(F)F)cc1
54 | 11000 nM | – | CCCCc1nn(-c2ccccc2Cl)c(=O)n1Cc1ccc(-c2ccccc2S(=O)(=O)NC(C)(C)C)cc1
